Source: PubChem
KCNK3 block = human KCNK3 channel inhibition, primary screen; 0.84% of 340,000 active; CHO-KCNK3 thallium flux, FluxOR fluorescence; hits give low values; AID 602410; B-score at 10 µM; O14649;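 active means B-score under library mean minus 4 SD, starting fluorescence ratio at most library mean plus 5 SD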;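 further: more negative B-score means stronger inhibition of thallium flux through KCNK3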
KCNQ1 act = potentiators or activators of human KCNQ1 potassium channel. B-score at 10 µM. P51787. CHO-K1 KCNQ1, thallium flux FluxOR fluorescence; hits give high values. 0.35% of 310,000 active;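 active means fluorescence ratio B-score, a plate-corrected score, at least three library SD, with initial intensity B-score within 5 SD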
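Schedule – 37 °C overnight plating, 90-min dark dye load, 20-min compound pretreatment · System – stable KCNQ1 CHO-K1 line · Probe or stimulus – thallium- and potassium-containing depolarizing buffer · Measured by – kinetic FluxOR fluorescence, 10 s baseline plus 110 s post-stimulus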
KCNK9 inh = blocks the human KCNK9 two-pore domain potassium channel; Q9NPC2; HEK293 KCNK9, FluxOR thallium flux fluorescence; hits give low values; B-score at 10 µM; 1.2% of 310,000 active;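 active means ratio B-score over 3 SD below the library mean, with starting fluorescence within 5 SD of its mean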;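 further: negative B-score means less thallium flux so channel inhibition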
KCNQ1 inh = human KCNQ1 channel inhibition. CHO-K1 KCNQ1, FluxOR thallium flux fluorescence; hits give high values. B-score at 10 µM. 1.3% of 310,000 active;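 active means compounds whose thallium flux B-score, printed positive for inhibition, exceeds three library SD while starting fluorescence stays within three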;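 further: channel opened by potassium depolarization with thallium stimulus after 20 min compound exposure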
hERG protect = compounds protecting human hERG from proarrhythmic drug block; activation (rescue from dofetilide block), less the hit threshold, % at 10 µM; AID 1511; CHO-hERG, FluxOR thallium flux, dofetilide IC70 present; Q12809; 0.51% of 310,000 active;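 active means activation above the mean of controls blocked by dofetilide plus 5 SD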;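 further: thallium influx through hERG after potassium depolarization seen as dye fluorescence rise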
KCNK9 block conf = confirmation of human KCNK9 potassium channel inhibitors; shares compounds with KCNK9 inh; HEK293 KCNK9 cells, FluxOR thallium flux fluorescence; inhibition, % at 10 µM; 43% of 4,900 active; AID 492992;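 active means thallium signal inhibited by more than 5 SD of the compound-free buffer control wells, on both duplicate plates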;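 further: 0% = assay buffer control wells without compound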
Kir2-1 spec = mouse Kir2.1 off-target activity of KCNK9 modulators; AID 492993; Kir2.1 cells, FluxOR thallium flux fluorescence; inhibition, % at 10 µM; shares compounds with KCNK9 inh; 4% of 4,900 active;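 active means thallium signal drop more than 5 SD beyond the mean of the no-compound control wells, seen in both duplicate plates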;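 further: signal is fluorescence rise after thallium addition divided by baseline fluorescence; plate controls were assay buffer only for no effect and full block by chlorpromazine control for full effect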
Target sequence (P35561 whole entry, looked up): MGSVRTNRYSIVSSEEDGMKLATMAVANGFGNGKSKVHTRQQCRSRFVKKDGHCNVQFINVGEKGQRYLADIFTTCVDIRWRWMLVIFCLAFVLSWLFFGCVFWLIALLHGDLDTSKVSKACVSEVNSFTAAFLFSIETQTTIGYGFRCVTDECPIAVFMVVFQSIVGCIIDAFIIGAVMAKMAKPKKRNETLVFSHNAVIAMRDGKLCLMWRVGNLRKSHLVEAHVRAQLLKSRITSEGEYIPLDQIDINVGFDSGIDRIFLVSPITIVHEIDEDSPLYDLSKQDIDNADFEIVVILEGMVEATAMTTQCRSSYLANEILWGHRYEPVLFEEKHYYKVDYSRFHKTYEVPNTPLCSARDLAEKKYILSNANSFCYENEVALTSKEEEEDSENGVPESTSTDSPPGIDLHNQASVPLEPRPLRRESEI
HEK293 Tl ctr = second check of KCNK9 modulator effects in non-induced HEK293 cells. inhibition, % at 10 µM. FluxOR thallium flux. AID 492997. 40% of 4,900 active. shares compounds with KCNK9 inh;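 active means thallium signal drop beyond 5 SD of the untreated control mean, on both duplicate plates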;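 further: plate controls were buffer only IC0 wells for no effect and SID17386958 at its maximal inhibitory level for full effect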
The depositor's hits bear a star; i = inactive; . = no result shown. Hits are enriched below; roughly 3.1% of the tested compounds scored in any of these assays.

SMILES | KCNK3 block | KCNQ1 act | KCNK9 inh | KCNQ1 inh | hERG protect | KCNK9 block conf | Kir2-1 spec | HEK293 Tl ctr
CC1CCN(Cc2c(C(=O)N/N=C/c3ccc(C(C)(C)C)cc3)nnn2-c2nonc2N)CC1 | i | i | i | i | -8.9 | i | i | i
CC1Sc2ccc(S(=O)(=O)CCC(=O)N3CCN(c4cccc(Cl)c4)CC3)cc2NC1=O (stereo not drawn) | i | i | i | i | -10.5 | . | . | .
CCn1c(SCc2ccccc2Cl)nc2nc3c(cc2c1=O)CCCC3 | i | i | i | i | -12.0 | i | i | i
O=C(Oc1ccc2ccc(=O)oc2c1)c1ccc([N+](=O)[O-])cc1 | i | i | -15* | i | -11.2 | 39.5%* | i | i
Cc1nn(C(C)C)c(C)c1CN1CCCC(C(=O)c2cccc(OC(C)C)c2)C1 (stereo not drawn) | i | i | i | i | -9.2 | i | i | i
O=C(O)c1ccc(Cl)c(S(=O)(=O)N(Cc2ccccc2)c2ccc(Cl)cc2)c1 | i | i | i | i | -15.7 | i | i | i
CC(C)Nc1nnc(SCC(=O)Nc2sccc2C#N)s1 | i | . | . | . | . | . | . | .
O=C(CN1CCN(Cc2cccc(C(F)(F)F)c2)CC1)NCC(=O)Nc1ccc(F)c(F)c1F | i | . | . | . | . | . | . | .
CCN(CC)S(=O)(=O)c1cc(C(=O)Nc2cccnc2)ccc1Cl | i | i | i | i | -13.2 | . | . | .
C=CCc1c(C)nn(CC(=O)O)c1-c1ccccc1 | i | i | i | i | -2.2 | . | . | .
O=C(COc1cccnc1[N+](=O)[O-])NCc1ccco1 | i | i | i | i | -6.8 | . | . | .
Cc1ccc(NC(=O)c2c(C(F)(F)F)nn(C)c2Cl)cc1C | i | i | i | i | -7.3 | . | . | .
O=C(C1CCCN(S(=O)(=O)c2cccc3nsnc23)C1)N1CCc2ccccc21 (stereo not drawn) | i | i | i | i | -7.5 | i | i | i
O=P(Cc1cccc2ccccc12)(c1ccccc1)c1ccccc1 | i | . | . | . | . | . | . | .
COC(=O)CSc1nc(-c2ccccc2)cc(-c2ccco2)c1C#N | i | i | -8.94* | i | -1.6 | 31.0%* | i | 27.5%*
CCOC(=O)c1ccc(N/C(=N\S(=O)(=O)c2ccccc2C)c2ccccc2)cc1 | i | i | -8.43* | i | -17.5 | 39.0%* | i | 28.5%*
NC(=O)SCC(=O)Nc1cccc(Cl)c1 | i | i | -10.3* | i | 0.0 | 57.5%* | i | 36.5%*
CCCCCCCCCCCCN1[C@@H](CC(=O)O)c2cc(F)ccc2S1(=O)=O | i | i | i | i | -3.8 | i | i | i
Nn1c(SCC(=O)Nc2ccccc2)nnc1C1CCCCC1 | i | i | i | i | -6.6 | . | . | .
CN(C)c1ccc(C(=O)c2ccc(N(C)C)c3ccccc23)cc1 | i | i | i | i | -4.0 | i | i | i
Cn1cc(CN2CCN(c3ccccc3)CC2)c2ccccc21 | i | i | i | i | -10.5 | i | i | i
CCOC(=O)COc1nc(-c2ccccc2)cc(-c2ccco2)c1C#N | i | i | -8.24* | i | -5.4 | 49.0%* | i | 34.0%*
Nc1ccccc1C(=O)NCC1(c2ccccc2)CCCC1 | i | i | i | i | -10.1 | . | . | .
COC(=O)c1cccc(C23CC4(C2)[C@H](CN(C)[C@@H]4c2ccccc2)C3c2ccccc2)c1 (stereo partly drawn) | i | i | i | i | -8.0 | . | . | .
COc1ccc(-c2c(C)c3ccc(O)cc3oc2=O)cc1OC | i | i | i | i | -4.8 | . | . | .
SMILES | KCNK3 block | KCNQ1 act | KCNK9 inh | KCNQ1 inh | hERG protect | KCNK9 block conf | Kir2-1 spec | HEK293 Tl ctr
O=C(NCCc1cccc(Cl)c1)c1ccc(Cl)c([N+](=O)[O-])c1 | i | i | i | i | -14.6 | i | i | i
c1ccc(C(c2ccccc2)N2CCN(Cc3nnnn3C3CCCC3)CC2)cc1 | i | i | -8.98* | i | -11.2 | 41.0%* | i | i
COc1ccccc1C(=O)Nc1ccncc1 | i | i | i | i | -5.1 | . | . | .
Clc1cccc2sc(N3CCN(c4ccccc4)CC3)nc12 | i | i | -14.4* | i | -18.8 | 35.5%* | i | 36.5%*
CC1(C)CC(=O)c2c(O)cc(OCc3ccc([N+](=O)[O-])cc3)cc2O1 | i | i | i | i | -7.6 | . | . | .
Cc1cccc(NC(=O)c2ccccc2OCC(=O)c2ccccc2)c1 | i | i | i | i | -12.3 | . | . | .
O=c1c(CN2CCN(c3cccc(Cl)c3)CC2)coc2c(Cl)cc(Cl)cc12 | i | i | i | i | -11.2 | i | i | i
Cc1ccc(C)c(NC(=O)CCN2CCC(C)CC2)c1 | i | i | i | i | -17.0 | . | . | .
COc1ccc(NS(=O)(=O)c2cc(OCC(N)=O)c(C)cc2Cl)cc1 | i | i | i | i | -4.8 | . | . | .
OCC(O)C1OC(c2ccccc2)OC(CO)C1O (stereo not drawn) | i | . | . | . | . | . | . | .
COc1ccc2nc(C)cc(Nc3ccc(N4CCN(C)CC4)cc3)c2c1 | i | i | i | i | -9.5 | . | . | .
CCN(C(=O)COn1nnc2ccc(S(=O)(=O)N(C)C)cc21)C1CCS(=O)(=O)C1 (stereo not drawn) | i | . | . | . | . | . | . | .
O=C(COC(=O)Cc1ccccc1F)Nc1cccc(F)c1 | i | i | i | i | -5.8 | . | . | .
COc1ccc2c(c1)/C(=N/OC(=O)c1cccs1)CCC2 | i | i | -12* | i | -11.6 | i | i | i
COC(=O)CCN(C(=O)c1cc([N+](=O)[O-])cc([N+](=O)[O-])c1)c1ccccn1 | i | i | i | i | -5.4 | . | . | .
CCCC[C@@H]1C[C@H]1[C@@H](NC(=O)c1ccco1)c1ccc(Cl)cc1 | i | i | i | i | -9.2 | . | . | .
COc1cccc(N/C=C/C(=O)c2ccc(OC)c(OC)c2)c1 | i | i | i | i | -1.6 | . | . | .
Cc1cc(C(=O)OC(C)C(=O)N2CCc3ccccc32)ccc1[N+](=O)[O-] (stereo not drawn) | i | i | i | i | -10.6 | i | i | i
Cc1cc(C(=O)Cn2nnc(-c3ccc(Cl)cc3)n2)c(C)n1-c1ccccc1 | i | i | i | i | -18.6 | i | i | i
